This is an account of results in ChEMBL document CHEMBL1158530, “Phosphate ester derivatives of homocamptothecin: synthesis, solution stabilities and antitumor activities” (Bioorg Med Chem, 2010).

By IC50 is commonly meant the point on the concentration scale where inhibition reaches its midpoint. A higher IC50 goes with weaker potency. In general, TGI refers to how far tumour growth fell short of that in controls.

Data set [1] concerns A549. Description: Cytotoxicity against human A549 cells after 72 hrs by MTT assay. It counts as functional, cell-based. Conditions: A549, 72 h. A digest of the protocol:
(§1)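 A549, MDA-MB-435 and LOVO cells seeded at 6000–10,000 per well. Treated in triplicate with graded drug concentrations for 72 h at 37 °C. Viability read by MTT; IC50 taken from the dose–response curve.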

Data set [2] has as its system MDA-MB-435. Description: Cytotoxicity against human MDA-MB-435 cells after 72 hrs by MTT assay. It counts as functional, cell-based. Conditions: MDA-MB-435, 72 h. The gist of the method: as §1
(In general: Tetrazolium assays rely on reduction of a dye to a coloured formazan, in cell work by metabolically active cells.)

The test system of data set [3] is LoVo. Description: Cytotoxicity against human LoVo cells after 72 hrs by MTT assay. The data set is classed as functional, cell-based. The gist of the method: as §1
Data set [4] is described as follows: Chemical stability assessed as compound remaining at pH 7.4 after 24 hrs by modified HPLC method. To be noted: buffer, read-out: Stability. It counts as physicochemical. The gist of the method:
(§2)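 Drug in DMSO (2 mM, 430 μL) added to 70 μL of aqueous solution preincubated 5 min at 37 °C. Samples held at 37 °C, pH 3.0 or pH 7.4. Percent of initial phosphate-form concentration followed by modified HPLC.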

Data set [5] relates to A549. Description: Antitumor activity against human A549 cells xenografted in BALB/c mouse assessed as inhibition of tumor growth at 50 mg/kg, ip relative to control. The data set is classed as functional. To be noted: route intraperitoneal, read-out: TGI. A digest of the protocol: (§3)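 Male BALB/c nude mice (18-20g) implanted subcutaneously in right axilla with A549 cells. Treatment started at day 17 when tumors reached about 100–300 mm³. Single ip injection on day 17, six mice per group, eight controls. Caliper length and width every 4 days, TV = 1/2 × a × b². Sacrificed day 35, tumors removed; growth inhibition relative to placebo controls.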
For orientation: In xenograft studies the graft and the host belong to different species.

Data set [6] is described as follows: Chemical stability assessed as compound remaining at pH 3.0 after 24 hrs by modified HPLC method. It counts as physicochemical. Conditions: buffer, read-out: Stability. A digest of the protocol:
as §2

Data set [7] has as its system A549. Description: Antitumor activity against human A549 cells xenografted in ip dosed BALB/c mouse assessed as tumor regression. The data set is classed as functional, organism-based. A digest of the protocol: as §3
For data set [8], the species on record is Bos taurus. Description: Inhibition of calf thymus topoisomerase 1-mediated relaxation of Escherichia coli pBR322 plasmid DNA at 1 uM after 15 mins by cleavable complex assay. A digest of the protocol:
(§4)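 Calf thymus Topo I (0.5 U) with 0.25 μg supercoiled pBR322 in Topo I buffer containing BSA, with or without drug, 37 °C for 15 min. Stopped with 0.5% SDS final. Run on 0.8% agarose gel in TAE, 120 V for 40 min, stained with ethidium bromide, viewed under UV.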

Data set [9] has as its system A549. Description: Antitumor activity against human A549 cells xenografted in BALB/c mouse assessed as inhibition of tumor growth at 6.25 to 25 mg/kg, ip relative to control. Conditions: dose mg/kg 6.25-25; route intraperitoneal. The data set is classed as functional. The gist of the method:
as §3

Data set [10] has as its system A549. Description: Antitumor activity against human A549 cells xenografted in BALB/c mouse assessed as inhibition of tumor growth at 25 mg/kg, ip relative to control. To be noted: route intraperitoneal, read-out: TGI. The data set is classed as functional. A digest of the protocol:
as §3

The species entered for data set [11] is Bos taurus. Description: Inhibition of calf thymus topoisomerase 1-mediated relaxation of Escherichia coli pBR322 plasmid DNA at 100 uM after 15 mins by cleavable complex assay. A digest of the protocol: as §4
The species entered for data set [12] is Bos taurus. Description: Inhibition of calf thymus topoisomerase 1-mediated relaxation of Escherichia coli pBR322 plasmid DNA after 15 mins by cleavable complex assay. A digest of the protocol: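 Calf thymus Topo I (0.5 U) incubated with 0.25 μg supercoiled pBR322 DNA in Topo I buffer with 0.1% BSA stock, with or without drug at 1, 10 and 50 μM, 37 °C for 15 min. Stopped with SDS (0.5% final). Products resolved on 0.8% agarose gel in TAE (120 V, 40 min), ethidium bromide stained, imaged under UV.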

Structures are written as SMILES. Active and inactive are the calls of the source. The rule behind the calls is not given here. Some results are limits rather than exact numbers.

Consider `CCOP(=O)(OCC)Oc1ccc2nc3c(c(C)c2c1)Cn1c-3cc2c(c1=O)COC(=O)C[C@]2(O)CC`, for which the figures for the half-maximal inhibitory concentration (IC50) in [1], in [2] and in data set [3] were 8.05 µM, 0.79 µM and 1.26 µM, respectively.

For `CC[C@@]1(O)CC(=O)OCc2c1cc1n(c2=O)Cc2c-1nc1ccc(OP(=O)(OCC(F)(F)F)OCC(F)(F)F)cc1c2C`, the IC50 came to 15.5 µM in data set [1], 0.22 µM in data set [2] and 5.42 µM in data set [3].

In the case of `CC[C@@]1(O)CC(=O)OCc2c1cc1n(c2=O)Cc2c-1nc1ccc(OP(=O)(O)OCc3ccccc3)cc1c2C`, the IC50 was 29.4 µM in data set [1], 10.8 µM in [2] and 9.31 µM in [3].

As to `CCOP(=O)(O)Oc1ccc2nc3c(c(C)c2c1)Cn1c-3cc2c(c1=O)COC(=O)C[C@]2(O)CC`, the IC50 in data set [1] is 11.4 µM; in [2] it was 5.26 µM; in [3] it was 7.24 µM.

Take `CCCCCOP(=O)(OCCCCC)Oc1ccc2nc3c(c(C)c2c1)Cn1c-3cc2c(c1=O)COC(=O)C[C@]2(O)CC`: the remaining at 24 h in data set [4] was determined as 91%; in [6] it was 100%. The IC50 in [1] came to 2.3 µM; in [2] it was 0.72 µM; in [3] it was 1.19 µM. Besides, the inhibition in vivo at 50 mg/kg in data set [5] came out at 42%. Moreover, the Activity entry in [7] was “Dose-dependent effect”.

Take `CCCCCCCCCCCCCCCCOP(=O)(OCCCCCCCCCCCCCCCC)Oc1ccc2nc3c(c(C)c2c1)Cn1c-3cc2c(c1=O)COC(=O)C[C@]2(O)CC`: the IC50 in data set [1], in data set [2] and in data set [3] was > 100 µM in each case.

Consider `CC[C@@]1(O)C(=O)OCc2c1cc1n(c2=O)Cc2cc3ccccc3nc2-1`, for which the inhibition entry in [8] is “inactive”.

As to `CCCCOP(=O)(OCCCC)Oc1ccc2nc3c(c(C)c2c1)Cn1c-3cc2c(c1=O)COC(=O)C[C@]2(O)CC`, the remaining at 24 h in [4] came to 95%; in data set [6], 100%. The TGI in [9] is 25%. Moreover, the half-inhibitory concentration (IC50) is 2.84 µM in [1], 0.51 µM in data set [2] and 0.91 µM in data set [3]. Moreover, in [10], the inhibition in vivo at 25 mg/kg is 59%. In [11], the inhibition entry is “Active”. For the same compound, the Activity result in [7] was “Dose-dependent effect”.

`CC[C@@]1(O)CC(=O)OCc2c1cc1n(c2=O)Cc2c-1nc1ccc(OP(=O)(OC(C)C)OC(C)C)cc1c2C`: the values for the IC50 in [1], in data set [2] and in data set [3] were 11.4 µM, 3.4 µM and 5.56 µM, respectively.

Turning to `CC[C@@]1(O)CC(=O)OCc2c1cc1n(c2=O)Cc2c-1nc1ccc(O)cc1c2C`, the inhibition result in data set [12] is “Dose-dependent effect”. In addition, the 50% inhibitory concentration (IC50) in data set [1] is 0.03 µM; in [2], < 0.001 µM; in data set [3], 0.01 µM.

On to `CCc1c2c(nc3ccc(OC(=O)N4CCC(N5CCCCC5)CC4)cc13)-c1cc3c(c(=O)n1C2)COC(=O)[C@]3(O)CC` [IRINOTECAN], for which the IC50 amounted to 4.61 µM in data set [1], 1.14 µM in data set [2] and 4.99 µM in data set [3]. Also, the inhibition in vivo at 50 mg/kg in data set [5] amounted to 51%.

In the case of `CC[C@@]1(O)C(=O)OCc2c1cc1n(c2=O)Cc2cc3c(CN(C)C)c(O)ccc3nc2-1` [TOPOTECAN], the IC50 in data set [1] was 0.04 µM; in data set [2], < 0.001 µM; in data set [3], 0.02 µM.
